PfG6PD inh: PfG6PD (Plasmodium falciparum) enzyme inhibition | PfGluPho enzyme, NADPH resazurin-diaphorase fluorescence | inhibition, % at 20 µM | actives 0.78% (n = 350,000) | AID 504690;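 active = inhibition reaching at least a set limit at 20 µM in the primary screen, cut at about 59% in these data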
ZTA DNA inh: blocks Epstein-Barr virus ZTA, an EBNA-1 counter-screen | P03206 | ZTA-DNA binding, fluorescence polarization | inhibition, % at 11 µM | actives 0.15% (n = 320,000); in the data active = inhibition above about 33%
Target sequence (P03206 whole entry, looked up): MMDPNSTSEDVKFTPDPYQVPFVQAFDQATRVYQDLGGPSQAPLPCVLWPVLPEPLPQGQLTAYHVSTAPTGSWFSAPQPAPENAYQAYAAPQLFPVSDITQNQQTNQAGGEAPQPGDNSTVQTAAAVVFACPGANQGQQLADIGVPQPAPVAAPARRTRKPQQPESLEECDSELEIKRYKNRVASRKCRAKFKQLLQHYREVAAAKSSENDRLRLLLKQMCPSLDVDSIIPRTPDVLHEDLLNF
EBNA-1 inh: blocks EBNA-1 binding to DNA; inhibition, % at 14.8 µM; actives 0.34% (n = 300,000); EBNA-1 DNA binding, fluorescence polarization; AID 1950; in the data active = inhibition above about 28%
PfM18AAP inh-1: blocks P. falciparum M18 aspartyl aminopeptidase | recombinant PfM18AAP, H-Glu-NHMec fluorogenic cleavage | inhibition, % at 7.35 µM | actives 1.2% (n = 290,000);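 active = inhibition above the campaign mean inhibition over all tested compounds plus 3 SD, cut at about 28% in these data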
Apaf1 inhib: inhibitors of human Apaf-1 apoptosome. reconstituted apoptosome caspase-3 activity, DEVD-Rh110 fluorescence. inhibition, % at 20 µM. actives 0.71% (n = 330,000). AID 489030; active = inhibition of at least 40% at 20 µM
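Medium: Hepes buffer, pH 7.5 / System: biochemical Apaf-1 apoptosome reconstitution / Measured by: Rh110 fluorescence, excitation 480 nm, emission 540 nm / Times: compound with Apaf-1, dATP, procaspase-3 30 min, then 50 min reaction, room temperature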
UBC13 inh: inhibitors of human UBC13 polyubiquitin chain formation; P61088; TR-FRET; inhibition, % at 20 µM; actives 0.47% (n = 330,000); AID 485273; in the data active = inhibition above about 45%, passing the limit was not always enough; inconclusive = no clear call, values can overlap the other calls
PfM18AAP inh-2: confirmation of Plasmodium falciparum M18 aspartyl aminopeptidase inhibitors; shares compounds with PfM18AAP inh-1; recombinant PfM18AAP, H-Glu-NHMec fluorogenic cleavage; inhibition, % at 7.35 µM; actives 28% (n = 2,400);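 active = mean inhibition over replicate wells above the hit cutoff set for the earlier primary screen, cut at about 29% in these data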
CTSL1 confirm: Cathepsin L (human) inhibition, confirmation; shares compounds with PfM18AAP inh-1; purified cathepsin L1, Z-Leu-Arg-MCA fluorescence; inhibition, % at 5.96 µM; 2,400 tested, under 10 active;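 active = average inhibition across replicates above the hit cutoff set in the earlier primary screen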
Target sequence (P07711 whole entry, looked up): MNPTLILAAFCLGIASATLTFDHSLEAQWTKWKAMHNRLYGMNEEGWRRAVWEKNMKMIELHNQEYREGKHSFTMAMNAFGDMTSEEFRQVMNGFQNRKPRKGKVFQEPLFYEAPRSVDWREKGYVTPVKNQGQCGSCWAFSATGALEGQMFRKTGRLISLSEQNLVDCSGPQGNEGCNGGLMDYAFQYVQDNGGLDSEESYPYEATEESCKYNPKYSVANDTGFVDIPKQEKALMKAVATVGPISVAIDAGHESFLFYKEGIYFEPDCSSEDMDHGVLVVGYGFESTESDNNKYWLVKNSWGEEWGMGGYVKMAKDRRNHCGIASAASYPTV
Each line names hits and unclear results; the compound was inactive in the other large screens (follow-up assays come after a bar, where shown). A selection: hits, their analogues and other compounds. The true share with any hit is near 2.9%.

COc1ccc(N2C(N)=C(C#N)C(c3ccsc3)C3=C2CCCC3=O)c(OC)c1 (stereo unspecified)	PfM18AAP inh-1 35 | PfM18AAP inh-2 inactive | CTSL1 confirm inactive
CC(=O)Oc1ccc(-c2csnn2)cc1	none
CC(C)c1nnc(NC(=O)COc2ccc3c(c2)OCO3)s1	none
O=C(/C=C/c1ccccc1)NC(NC(=S)Nc1cccc(Cl)c1)C(Cl)(Cl)Cl (stereo unspecified)	none
COc1ccccc1CNC(=O)COC(=O)[C@H](Cc1c[nH]c2ccccc12)NC(=O)c1cccs1	none
COc1cccc(/C=N/c2sc(Cc3ccccc3)c(C)c2C(N)=O)c1O	PfM18AAP inh-1 34 | PfM18AAP inh-2 inactive | CTSL1 confirm inactive
O=C1/C(=C\c2ccc(O)c(O)c2)C(c2ccccc2)=NN1c1ccccc1	PfM18AAP inh-1 49 (no result: ZTA DNA inh, EBNA-1 inh, Apaf1 inhib, UBC13 inh) | PfM18AAP inh-2 36 | CTSL1 confirm inactive
O=C(CSc1nc2ccccc2o1)c1cc2ccccc2oc1=O	none
CC(NC(=O)CN1C(=O)NC2(CCCC2)C1=O)c1ccc2ccccc2c1 (stereo unspecified)	none (no result: EBNA-1 inh, PfM18AAP inh-1)
COc1cc(C(c2c(C)[nH][nH]c2=O)c2c(C)[nH][nH]c2=O)cc(OC)c1OC	PfM18AAP inh-1 35 | PfM18AAP inh-2 inactive | CTSL1 confirm inactive
COc1ccc(C(=O)COC(=O)c2cc(=O)c3ccccc3o2)c(OC)c1	none (no result: ZTA DNA inh, EBNA-1 inh, PfM18AAP inh-1, Apaf1 inhib, UBC13 inh)
Cc1nc(Nc2ccccc2)sc1C(=O)c1ccc(F)cc1	none
CCOc1cc(C(=O)NC(=S)Nn2cnnc2)cc(OCC)c1OCC	PfM18AAP inh-1 75 | PfM18AAP inh-2 75 | CTSL1 confirm inactive
CC(C)C(=O)N(c1ccc2oc(=O)sc2c1)S(=O)(=O)c1cccs1	PfM18AAP inh-1 37 | PfM18AAP inh-2 inactive | CTSL1 confirm inactive
O=C(C1CC(=O)N(c2ccc3c(c2)OCCO3)C1)N1CCN(S(=O)(=O)c2ccccc2F)CC1 (stereo unspecified)	none (no result: ZTA DNA inh, EBNA-1 inh, PfM18AAP inh-1, Apaf1 inhib, UBC13 inh)
CNC(=S)NNC(=O)c1sccc1C	PfM18AAP inh-1 35 | PfM18AAP inh-2 inactive | CTSL1 confirm inactive
COc1cccc(C(=O)/C=C/Nc2cc(C)ccc2O)c1	PfM18AAP inh-1 68 | PfM18AAP inh-2 inactive | CTSL1 confirm inactive
O=C(Nc1ccc2nc3ccccc3nc2c1)c1ccc(Br)cc1	none
CCCN(Cc1nnc(-c2cccs2)o1)C(=O)CN1C(=O)NC2(CCC(C)CC2)C1=O (stereo unspecified)	none (no result: EBNA-1 inh, PfM18AAP inh-1)
CCn1c(/C=C/c2ccc(O)c(O)c2)nc2ccccc2c1=O	PfM18AAP inh-1 54 (no result: ZTA DNA inh, EBNA-1 inh) | PfM18AAP inh-2 43 | CTSL1 confirm inactive
COC(=O)C1=C(O)/C(=C\c2ccc(O)c(OC)c2)N=C1C	PfM18AAP inh-1 55 | PfM18AAP inh-2 inactive | CTSL1 confirm inactive
CCCCc1nnc(SC(C)C(=O)Nc2nccs2)n1C (stereo unspecified)	none
CCOc1ccc(C(=O)Nc2cc3c(cc2N2CCCC2)n(CC)c(=O)n3CC)cc1OCC	none
CC1(C)CC(=O)c2c(oc3cc(O)c(O)cc23)C1	PfM18AAP inh-1 83 | PfM18AAP inh-2 73 | CTSL1 confirm inactive
CCC(=O)Nc1ccc(C(=O)CSc2nnc(-c3ccc(NS(C)(=O)=O)cc3)n2C)cc1OC	none
CCCCC(=O)NNC(=S)NC(=O)c1ccc([N+](=O)[O-])cc1	PfM18AAP inh-1 39 | PfM18AAP inh-2 inactive | CTSL1 confirm inactive
COc1ccc(Cc2nc3c([nH]2)c(=O)n(C)c(=O)n3C)cc1OC	none (no result: ZTA DNA inh, EBNA-1 inh, PfM18AAP inh-1, Apaf1 inhib, UBC13 inh)
Cc1cc(C)c2c(N)c(C(=O)NNC(=O)c3ccccc3)sc2n1	PfM18AAP inh-1 44 | PfM18AAP inh-2 inactive | CTSL1 confirm inactive
O=C(Cn1cnc(S(=O)(=O)N2CCCCC2)c1)NCc1ccco1	none
O=C(NC(=S)NC1CCS(=O)(=O)C1)c1ccccc1 (stereo unspecified)	none
COC1=C/C(=C/c2c(N)n3c(nc2=O)sc2cc(S(C)(=O)=O)ccc23)C=CC1=O	none
CCOC(=O)C(C(C)=O)c1c(Br)c(O)c(O)c2c(C(=O)c3ccc(C)cc3)coc12 (stereo unspecified)	PfM18AAP inh-1 47
O=C(CN1C(=O)NC2(CCCCC2)C1=O)Nc1cccc(Cl)c1Cl	none (no result: EBNA-1 inh, PfM18AAP inh-1)
CCN(CC)CCn1c2ccccc2c2n[nH]c(=S)nc21	PfG6PD inh 64
COc1ccc(-n2c(Cn3nnc4ccccc43)n[nH]c2=S)cc1	PfM18AAP inh-1 38 | PfM18AAP inh-2 inactive | CTSL1 confirm inactive
CCN(CC)CCNC(=O)c1nn(-c2ccc(C)cc2)c(=O)c2c1c1ccccc1n2C	none
COc1ccc(-n2c(CNC(=O)COc3ccccc3)n[nH]c2=S)cc1	PfM18AAP inh-1 33 | PfM18AAP inh-2 inactive | CTSL1 confirm inactive
Cc1cc(NC(=O)CSc2nnc(NC(=O)C3CC(=O)N(c4ccccc4C)C3)s2)no1 (stereo unspecified)	none
O=c1oc2ccccc2c2oc3cc(O)c(O)cc3c12	PfM18AAP inh-1 68 | PfM18AAP inh-2 74 | CTSL1 confirm inactive
CC(=O)Oc1ccc(/C=c2\sc3ncnn3c2=O)cc1	PfM18AAP inh-1 35 | PfM18AAP inh-2 inactive | CTSL1 confirm inactive
CCCCC(=O)NNC(=S)NC(=O)c1ccc(C)cc1	PfM18AAP inh-1 46 | PfM18AAP inh-2 inactive | CTSL1 confirm inactive
Cc1cc(C)nc(SCC(=O)c2cc3ccccc3oc2=O)n1	PfM18AAP inh-1 40, UBC13 inh inconclusive | PfM18AAP inh-2 inactive | CTSL1 confirm inactive
COc1cc(C(=S)N2CCN(c3ccccc3Cl)CC2)cc(O)c1O	PfM18AAP inh-1 54 | PfM18AAP inh-2 45 | CTSL1 confirm inactive
NC(N)=N/N=C/c1cccc([N+](=O)[O-])c1O	PfM18AAP inh-1 43 | PfM18AAP inh-2 inactive | CTSL1 confirm inactive
CCOc1ccccc1/C=c1\sc2ncnn2c1=O	PfM18AAP inh-1 51 | PfM18AAP inh-2 29 | CTSL1 confirm inactive
Cc1noc(C)c1COc1ccccc1C(=O)N1CCN(c2cccc(C(F)(F)F)c2)CC1	none (no result: EBNA-1 inh, PfM18AAP inh-1)
CC1=NOC(=O)/C1=C\c1ccc2c(c1)OCO2	none
O=c1oc2ccccc2cc1-c1nnc(NCc2ccco2)s1	PfM18AAP inh-1 38 | PfM18AAP inh-2 inactive | CTSL1 confirm inactive
COc1cc(/C=C(\C#N)C(=O)NCCc2ccccc2)cc(OC)c1O	none
O=C(N/N=C/c1ccc(O)c(O)c1)c1cccc(S(=O)(=O)N2CCCCC2)c1	PfM18AAP inh-1 56 | PfM18AAP inh-2 51 | CTSL1 confirm inactive
O=C(Oc1ccc(Br)cc1C(=S)N1CCOCC1)c1ccc(F)cc1	PfM18AAP inh-1 32 | PfM18AAP inh-2 inactive | CTSL1 confirm inactive
NC(=O)c1ccc(N=C2C(=O)Nc3ccc([N+](=O)[O-])cc32)cc1	Apaf1 inhib 55.8
COc1cccc(CC2(CO)CCN(CC3=CC[C@H]4C[C@@H]3C4(C)C)CC2)c1	none
C(=N\Nc1ncnc2sc3c(c12)CCC3)/c1ccncc1	PfM18AAP inh-1 48 | PfM18AAP inh-2 inactive | CTSL1 confirm inactive
COCCn1c(SCCCC(=O)c2ccc(Br)cc2)nnc1-c1ccncc1	none

Bioassay records (PubChem)
